# Source: PubChem (several laboratories)
# This is a sample that favours compounds with a hit; in the whole collection about 0.99% have one here.
# DDE Tn6 FP inh: inhibitors of Tn6 peptide binding to human fibrin DD(E) | Fibrin DD(E) TRITC-Tn6 fluorescence polarization displacement | inhibition, % at 8.3 µM | 370,000 compounds, 0.21% hits;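 active = inhibition above a per-campaign cutoff: mean of compounds within control limits plus 3 SD, cut at about 15% in these data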
# ABCG2 inh: inhibitors of human ABCG2 transporter, ABCB1 counter-screen. Q9UNQ0. 190,000 compounds, 0.1% hits. inhibition, % at 6.6 µM. IgMXP3 cells, JC-1 efflux, flow cytometry;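 active = inhibition above 80%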
#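 Test system: IgMXP3 (ABCG2) plus far-red-tagged CCRF-Adr (ABCB1) cells. Reagent: JC-1 dye as substrate. Timing: 10 min exposure at 25 °C with rotation, no wash. Measured by: flow cytometric JC-1 green MFI at 530 nm. Read-out: percent efflux inhibition, scaled nicardipine 100% to DMSO 0%. Control set: nicardipine and DMSO wells.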
# Ins promoter up: MIN6 insulin promoter up-regulation. 190,000 compounds, 0.3% hits. AID 1625. z-score at 5 µM. MIN6 insulin promoter-GFP reporter, high-content imaging; stronger effect = higher value;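 active = z-score above 3 at 5 µM with at least 500 cells counted in the well; inconclusive = wells under 500 cells, flagged as cytotoxic or low count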
# ABCB1 block: blocks JC-1 efflux by human ABCB1 transporter. inhibition, % at 6.6 µM. AID 1326. 190,000 compounds, 0.067% hits. CCRF-Adr cells, flow cytometry; in the data active = inhibition above about 40%;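 also: higher value means more JC-1 retained so stronger ABCB1 efflux block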
# GRK2 inh: blocks RNA aptamer binding to human GRK2; P25098; bead flow cytometry, FAM-aptamer displacement from GRK2; inhibition of aptamer binding, % at 10 µM; 330,000 compounds, 0.59% hits; AID 488847;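 active = inhibition of aptamer binding above 40%, roughly 3 SD of noise, on plates passing a quality check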;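 also: median bead fluorescence of bound FAM aptamer so fluorescent compounds give negative values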
# Target sequence (P25098 whole entry, looked up): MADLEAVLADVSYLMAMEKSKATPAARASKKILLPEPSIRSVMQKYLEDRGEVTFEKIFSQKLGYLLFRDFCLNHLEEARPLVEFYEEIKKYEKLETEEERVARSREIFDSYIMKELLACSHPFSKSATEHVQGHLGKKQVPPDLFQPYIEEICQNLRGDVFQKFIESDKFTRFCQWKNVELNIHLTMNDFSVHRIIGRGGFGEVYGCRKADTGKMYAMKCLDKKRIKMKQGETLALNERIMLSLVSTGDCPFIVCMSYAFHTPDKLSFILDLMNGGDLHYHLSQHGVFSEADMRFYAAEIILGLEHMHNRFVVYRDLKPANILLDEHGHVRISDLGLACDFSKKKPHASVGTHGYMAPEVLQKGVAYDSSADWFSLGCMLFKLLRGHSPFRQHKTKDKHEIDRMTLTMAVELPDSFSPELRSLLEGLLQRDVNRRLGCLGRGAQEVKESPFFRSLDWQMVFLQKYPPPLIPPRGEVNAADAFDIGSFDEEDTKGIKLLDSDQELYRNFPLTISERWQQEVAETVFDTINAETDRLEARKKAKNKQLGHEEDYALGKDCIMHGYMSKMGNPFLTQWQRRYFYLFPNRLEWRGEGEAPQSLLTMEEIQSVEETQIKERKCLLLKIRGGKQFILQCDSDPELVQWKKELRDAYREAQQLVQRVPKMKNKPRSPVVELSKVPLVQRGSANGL
# DDE Tn7 FP inh: disrupts Tn7 cyclic peptide binding to fibrin D-Dimer-E complex; P02675; FP displacement of FITC-Tn7 peptide from fibrin DD(E); 0% = median of compound wells per plate; inhibition, % at 8.3 µM; 370,000 compounds, 0.13% hits;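 active = inhibition above the mean of compounds falling within the control limits plus 3 SD of them, cut at about 14% in these data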
#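 Assay system: Human clot-derived fibrin DD(E) complex | Buffer or medium: Tris/NaCl/CaCl2 buffer, pH 7.8 | Repeats: One replicate per compound | Benchmarks: Aha-Tn7 high control | Measure: % inhibition scaled between sample-field median and high-control FP | Schedule: 10 min plus 3 h, room temperature | Signal: Fluorescence polarization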
# Tn7 DDE conf: DD(E)-Tn7 binding inhibition, FP confirmation; shares compounds with DDE Tn7 FP inh; FP displacement of TRITC-Tn7 peptide from DD(E); 0% set at plate's compound-well median; inhibition, % at 8.3 µM; 460 compounds, 5% hits;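 active = inhibition above the campaign cutoff, the mean of compounds within control limits plus 3 SD, cut at about 14% in these data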;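 also: displacers lower polarization since freed probe rises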
# Tn7 DDE ctr: counter-screen hit for Tn7 peptide-fibrin DD(E) binding disruption; shares compounds with DDE Tn7 FP inh; TRITC-Tn7 probe displacement, fluorescence polarization; inhibition, % at 8.3 µM; 460 compounds, 3% hits;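 active = inhibition above the cutoff, the mean of compounds lying between the control bounds plus 3 SD of those compounds, cut at about 17% in these data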
# A number is an active result; . = inactive; ? = inconclusive; / = no result given.
SMILES,DDE Tn6 FP inh,ABCG2 inh,Ins promoter up,ABCB1 block,GRK2 inh,DDE Tn7 FP inh,Tn7 DDE conf,Tn7 DDE ctr
O=C(NCCc1cccs1)C1CC(c2ccccc2F)=NO1 (centres undefined),.,/,.,/,.,.,/,/
COC(=O)C1CSC(C(=O)OC)N1C(=O)Nc1ccc(Cl)c(Cl)c1 (centres undefined),.,.,.,.,.,15,.,.
O=C(OCC(=O)N1CCCc2ccccc21)c1cccc(C(F)(F)F)c1,.,/,/,/,.,15,.,.
Cc1ccc(N2C(=O)c3cccc4c(N)ccc(c34)C2=O)c2cccnc12,.,/,?,/,.,19,.,.
O=C(N/N=C/c1sc(=O)[nH]c1-[n+]1ccc2ccccc2c1)c1ccccc1[O-],.,/,/,/,.,20,.,.
CCOc1ccc(-n2c(SCC(=O)Nc3ccc(S(=O)(=O)Nc4cc(C)nc(C)n4)cc3)nnc2-c2cccc(C)c2)cc1,.,/,/,/,/,.,/,/
ON=Cc1cccn1-c1ccccc1,.,.,.,.,.,.,/,/
CC(=O)Nc1sc(C)c(C)c1C(=O)OCC(=O)NCc1ccccc1,.,/,/,/,/,.,/,/
Nc1cc(N2CCCCC2)c([N+](=O)[O-])cc1Cl,.,.,.,.,.,14,.,.
COCCn1c2nc(=O)n(-c3ccccc3)c(=O)c-2nc2ccccc21,.,/,/,/,/,51,26,.
CC1(c2nnnn2-c2ccc3ccccc3c2)CSCC(=O)N1C1CC1 (centres undefined),.,/,/,/,/,.,/,/
CCN(CC)CCn1c(N)cc(=O)[nH]c1=O,.,.,.,.,.,.,/,/
COc1ccc(CCNCC(O)c2ccccc2)cc1 (centres undefined),.,.,/,.,.,.,/,/
COC(=O)C1CN(C2CCCC2)CCS(=O)(=O)N1Cc1ccccc1 (centres undefined),.,/,/,/,/,16,.,.
CCCN(CCC)C(=O)c1ccc2c(=O)n(Cc3ccco3)c(=S)[nH]c2c1,.,.,.,.,.,.,/,/
COc1ccc(Cl)cc1C(=O)n1nc(C)cc1C,.,.,.,.,.,.,/,/
O=C(Nc1ccc2c(c1)OCCO2)C1c2ccccc2OCC(=O)N1CCc1c[nH]c2ccccc12 (centres undefined),.,/,/,/,/,.,/,/
Cc1onc(C(=O)Nc2sc3c(c2C(N)=O)CCCC3)c1[N+](=O)[O-],.,/,.,/,.,16,.,.
COc1ccccc1N1C(=O)[C@@H]2C(C(=O)CN3C(=O)c4ccccc4C3=O)=NN[C@@H]2C1=O,.,/,.,/,.,.,/,/
COc1ccccc1N1CCN(S(=O)(=O)c2ccc3c(c2)CCC(=O)N3)CC1,.,/,/,/,/,.,/,/
CCCNC(=O)C1(C)CCCN(C(=O)c2cccnc2Oc2ccccc2)C1 (centres undefined),.,/,/,/,/,14,.,.
Clc1ccc(CN2CCN(c3ncc(Cc4ccccc4)cn3)CC2)c(Cl)c1,.,/,/,/,/,.,/,/
Cc1ccc(NC(=O)CS(=O)CC(=O)N(c2ccccc2F)C(C)C(=O)NC2CCCC2)cc1 (centres undefined),.,/,/,/,.,.,/,/
COC(=O)/C(C(C)=O)=C(\C=C\N(C)C)N(C)C,.,.,.,.,.,.,/,/
CC(=O)Nc1sc(C)c(C)c1C(=O)OCC(=O)Nc1ccccc1C(F)(F)F,.,/,/,/,/,16,.,.
SMILES,DDE Tn6 FP inh,ABCG2 inh,Ins promoter up,ABCB1 block,GRK2 inh,DDE Tn7 FP inh,Tn7 DDE conf,Tn7 DDE ctr
C#CCNc1ccc([N+](=O)[O-])cc1,.,.,.,.,.,19,.,.
CC(Oc1ccccc1)C(=O)N1CCN(c2ccc(N3CCCCCC3)nn2)CC1 (centres undefined),.,/,/,/,.,.,/,/
COCCNC(=O)COC(=O)c1ccc(S(=O)(=O)N2CCOCC2)cc1,.,.,/,.,.,16,.,.
C=CC[C@@H](CC(=O)N(CCO)Cc1ccccc1)C(=O)N[C@H](COC(=O)[C@@H](CC=C)Cc1ccc(F)cc1)Cc1ccccc1,.,/,/,/,.,16,.,.
COc1ccc(-c2cc(-c3nnc(SCC(=O)Nc4nccs4)n3N)[nH]n2)cc1,.,/,/,/,/,.,/,/
O=C(NC(=O)c1ccc(C(F)(F)F)cc1)Nc1ccc(-c2cnco2)cc1,.,/,.,/,/,14,.,.
Cn1c(=O)c(Nc2ccc(O)cc2)c2c3c(cccc31)C(=O)c1ccccc1-2,.,.,.,.,.,16,.,.
Cn1cccc1C(=O)OCC(=O)NCc1ccc2c(c1)OCO2,.,/,/,/,.,21,.,.
Cc1ccc(NC(=O)CS(=O)CC(=O)N(c2ccc(C)cc2)C(C)C(=O)NC2CCCCC2)cc1 (centres undefined),.,.,.,.,.,15,.,.
OCCOCCn1c(C(CO)Nc2nc(-c3ccccc3Br)cs2)nc2ccccc21 (centres undefined),.,/,/,/,.,14,.,.
C=CCOc1ccc(/C=C/C(=O)OCC(=O)NCCCc2ccccc2)cc1,.,/,/,/,.,14,.,.
CCOP(=O)(c1ccccc1)C(O)c1ccc([N+](=O)[O-])cc1 (centres undefined),.,/,/,/,.,16,.,.
CC(NC(=O)CCC(=O)Nc1ccccc1O)c1ccccc1 (centres undefined),.,/,/,/,.,.,/,/
COc1ccc(C2CC(c3ccccc3)=NN2C(=O)CCCC(=O)O)cc1 (centres undefined),.,/,/,/,.,.,/,/
CCCN1C(=O)c2cccc3c(N4CCCCC4)ccc(c23)C1=O,.,.,/,.,.,16,.,.
CC1=C2NC(N)=[N+](Cc3ccc4c(c3)OCO4)CC2n2c(=O)n(-c3ccccc3)c(=O)n2C1 (centres undefined),.,/,/,/,/,.,/,/
CN(C)S(=O)(=O)N1CCC(Oc2ccc(C(=O)N3C[C@@H]4CCC[C@H]3C4)cc2)CC1,.,/,/,/,.,14,.,.
O=C1c2cccc3c(N4CCCCC4)ccc(c23)C(=O)N1c1ccccn1,.,.,.,.,.,.,/,/
COC(=O)C1=C(C)N=c2s/c(=C/c3ccoc3)c(=O)n2C1c1ccccc1 (centres undefined),/,.,.,.,.,/,/,/
COc1cccc(/C=N\NC(=O)c2ccc(Cn3cc(Br)c([N+](=O)[O-])n3)o2)c1O,.,.,/,.,.,14,.,.
C[C@@H]1CCN(C2CC2)S(=O)(=O)c2ccc(N3CCC[C@@H]3C)cc2O1,.,/,/,/,/,.,/,/
